We go through twelve compounds from ChEMBL document CHEMBL3867423, “New imidazolidineiminothione derivatives: Synthesis, spectral characterization and evaluation of antitumor, antiviral, antibacterial and antifungal activities” (Eur J Med Chem, 2016).

Assay [1] in a line: Antifungal activity against Penicillium chrysogenum at 5 mg after 24 hrs by agar well diffusion assay. It is filed as functional. In a few lines:
(§1)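 Agar well diffusion. 100 µL inoculum (1×10⁸ CFU/mL bacteria, 1×10⁶ CFU/mL yeast) spread on nutrient agar (bacteria) or Sabouraud dextrose agar (fungi). 10 mm wells loaded with 100 µL of 5 mg/mL compound in DMSO. DMSO as negative control. Erythromycin (bacteria) or […] (fungi) at 5 mg/ml as standards. Plates incubated 24 h at 37 °C. Inhibition zone diameter (mm) measured, mean of triplicate.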
In general terms: Agar diffusion results depend on both activity and mobility in agar.

A short description of assay [2]: Cytotoxicity against human HepG2 cells assessed as decrease in cell viability after 48 hrs by SRB assay. It is filed as functional, cell-based. Summed up:
(§2)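 SRB assay. Cells seeded at 10⁴ per well and allowed to attach for 24 h. Exposed to 0, 5, 12.5, 25 and 50 µg/mL, triplicate wells per dose, for 48 h at 37 °C in 5% CO₂. Cells fixed and SRB-stained; excess dye removed with acetic acid, bound dye recovered in Tris-EDTA and read on an ELISA reader. IC50 read from the surviving-fraction curve.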
In general terms: In SRB staining, fixed cells bind dye roughly in proportion to their protein.

Another assay has as its system Human alphaherpesvirus 1. The experiment in a line: Antiviral activity against HSV1 infected in African green monkey Vero cells by plaque formation assay. The class given is functional. Details: concentration or dose not given beside the values.
In the next assay the test system is Coxsackievirus B4. The experiment in a line: Antiviral activity against human Coxsackie virus B4 infected in African green monkey Vero cells by plaque formation assay. The class given is functional. Also noted: concentration or dose not given beside the values.
Another assay relates to Aspergillus niger. Briefly: Antifungal activity against Aspergillus niger at 5 mg after 24 hrs by agar well diffusion assay. The conditions noted are these: read-out: DIZ. The class given is functional. Summed up:
as §1

Another assay relates to Pseudomonas aeruginosa. Briefly: Antibacterial activity against Pseudomonas aeruginosa ATCC 25619 at 5 mg after 24 hrs by agar well diffusion assay. It is filed as functional. The conditions noted are these: ATCC 25619, 24 h, read-out: DIZ. Summed up: as §1
Assay [3] can be described thus: Cytotoxicity against human HCT116 cells assessed as decrease in cell viability after 48 hrs by SRB assay. The class given is functional, cell-based. Particulars: hct-116. Summed up:
as §2

A further assay relates to Hepatovirus A. The experiment in a line: Antiviral activity against Hepatitis A virus infected in African green monkey Vero cells by plaque formation assay. Also noted: concentration or dose not given beside the values. It is filed as functional.
A further assay deals with Bacillus pumilus. The experiment in a line: Antibacterial activity against Bacillus pumilus at 5 mg after 24 hrs by agar well diffusion assay. Particulars: read-out: DIZ. It is filed as functional. Summed up:
as §1

Assay [4] is described as follows: Cytotoxicity against human PC3 cells assessed as decrease in cell viability after 48 hrs by SRB assay. The class given is functional, cell-based. Particulars: pc-3. In a few lines: as §2
The test system of the next assay is Escherichia coli. The experiment in a line: Antibacterial activity against Escherichia coli ATCC 10536 at 5 mg after 24 hrs by agar well diffusion assay. It is filed as functional. Particulars: ATCC 10536, 24 h, read-out: DIZ. In a few lines: as §1
The test system of a further assay is Bacillus subtilis. Briefly: Antibacterial activity against Bacillus subtilis NCTC 10400 at 5 mg after 24 hrs by agar well diffusion assay. Particulars: NCTC 10400, 24 h, read-out: DIZ. It is filed as functional. Summed up:
as §1

The test system of assay [5] is Micrococcus luteus. The experiment in a line: Antibacterial activity against Micrococcus luteus ATCC 10240 at 5 mg after 24 hrs by agar well diffusion assay. It is filed as functional. The conditions noted are these: ATCC 10240, 24 h, read-out: DIZ. In a few lines: as §1
Assay [6] has as its system Micrococcus luteus. Briefly: Antibacterial activity against Sarcina lutea at 5 mg after 24 hrs by agar well diffusion assay. It is filed as functional. Particulars: read-out: DIZ. Summed up: as §1
Assay [7] can be described thus: Cytotoxicity against human MCF7 cells assessed as decrease in cell viability after 48 hrs by SRB assay. The class given is functional, cell-based. Details: unit not given here. Summed up:
as §2

The subject of another assay is Candida albicans. The experiment in a line: Antifungal activity against Candida albicans IMRU 3669 at 5 mg after 24 hrs by agar well diffusion assay. The class given is functional. Particulars: IMRU 3669, 24 h, read-out: DIZ. In a few lines: as §1

In assay [1], `N=C1C(=S)N(c2cc(Cl)cc(Cl)c2)C(=O)N1c1cccc(Cl)c1` gave an inhibition zone (IZ) of 21 mm. Also, the IC50 came to 0.025 µg in assay [2], 0.041 µg in assay [3], 0.031 µg in assay [4] and 0.011 in assay [7]. Also, the Activity is 36.4% in the assay on Human alphaherpesvirus 1, 41.6% in the assay on Coxsackievirus B4 and 100% in the assay on Hepatovirus A. The zone of inhibition at 5000 µg/disc was 16 mm in the assay on Aspergillus niger; 0 mm in the assay on Pseudomonas aeruginosa; 15 mm in the assay on Bacillus pumilus; 30 mm in the assay on Escherichia coli; 30 mm with Bacillus subtilis; 16 mm with Micrococcus luteus [5]. In addition, the zone of inhibition at 5000 µg/disc in the assay with Micrococcus luteus [6] and with Candida albicans was 24 mm in each case.

For `COc1ccc(OC)c(N2C(=O)N(c3ccc4c(c3)Cc3ccccc3-4)C(=N)C2=S)c1`, the inhibition zone (IZ) in assay [1] turned out to be 18 mm. Besides, the IC50 worked out at 0.048 µg in [2], 0.047 µg in assay [3], 0.056 µg in assay [4] and 0.052 in assay [7]. Besides, the Activity stood at 32.4% in the assay with Human alphaherpesvirus 1, 0% with Coxsackievirus B4 and 29.9% in the assay on Hepatovirus A. Also, the zone of inhibition at 5000 µg/disc in the assay with Aspergillus niger was determined as 14 mm; in the assay with Pseudomonas aeruginosa it was 0 mm; in the assay on Bacillus pumilus it was 17 mm; in the assay on Escherichia coli it was 18 mm; in the assay on Bacillus subtilis, 12 mm; in the assay with Micrococcus luteus [5], 16 mm. The values for the zone of inhibition at 5000 µg/disc in the assay on Micrococcus luteus [6] and in the assay on Candida albicans were 24 mm and 14 mm, respectively.

In turn, `N=C1C(=S)N(c2ccccc2)C(=O)N1c1c(Cl)cccc1Cl` had an inhibition zone (IZ) in assay [1] of 16 mm. Also, the Activity stood at 33.3% with Human alphaherpesvirus 1, 0% in the assay on Coxsackievirus B4 and 0% in the assay on Hepatovirus A. The zone of inhibition at 5000 µg/disc in the assay on Aspergillus niger was 17 mm; with Pseudomonas aeruginosa, 15 mm; in the assay on Bacillus pumilus, 18 mm; in the assay with Escherichia coli, 18 mm; in the assay with Bacillus subtilis, 18 mm; in the assay on Micrococcus luteus [5], 14 mm. The zone of inhibition at 5000 µg/disc with Micrococcus luteus [6] was 26 mm; in the assay with Candida albicans, 23 mm.

For the compound `CC[C@H]1OC(=O)[C@H](C)[C@@H](O[C@H]2C[C@@](C)(OC)[C@@H](O)[C@H](C)O2)[C@H](C)[C@@H](O[C@@H]2O[C@H](C)C[C@H](N(C)C)[C@H]2O)[C@](C)(O)C[C@@H](C)C(=O)[C@H](C)[C@@H](O)[C@]1(C)O` [ERYTHROMYCIN], the zone of inhibition at 5000 µg/disc in the assay on Pseudomonas aeruginosa turned out to be 30 mm; with Bacillus pumilus it was 32 mm; in the assay with Escherichia coli, 37 mm; with Bacillus subtilis it was 40 mm; in the assay on Micrococcus luteus [5] it was 32 mm; in the assay with Micrococcus luteus [6], 44 mm.

On to `Cc1ccc(N2C(=N)C(=S)N(c3cc(Cl)cc(Cl)c3)C2=O)cc1`, for which the inhibition zone (IZ) in assay [1] came to 19 mm. Also, the IC50 in assay [2] was determined as 0.014 µg; in assay [3] it was 0.053 µg; in assay [4], 0.035 µg; in assay [7], 0.009. The values for the Activity with Human alphaherpesvirus 1, in the assay with Coxsackievirus B4 and in the assay on Hepatovirus A were 71.6%, 43.6% and 66%, respectively. Besides, the zone of inhibition at 5000 µg/disc with Aspergillus niger was 18 mm; with Pseudomonas aeruginosa, 16 mm; in the assay on Bacillus pumilus it was 20 mm; with Escherichia coli, 16 mm; with Bacillus subtilis it was 16 mm; in the assay on Micrococcus luteus [5], 17 mm. For the same compound, the zone of inhibition at 5000 µg/disc in the assay on Micrococcus luteus [6] was 28 mm; with Candida albicans, 21 mm.

`COc1ccc(N2C(=O)N(c3cccc(Cl)c3)C(=N)C2=S)c(OC)c1`: the inhibition zone (IZ) in assay [1] came out at 20 mm. Besides, the IC50 in assay [2] was found to be 0.012 µg; in assay [3] it was 0.023 µg; in assay [4] it was 0.031 µg; in assay [7], 0.02. Moreover, the results for the Activity in the assay with Human alphaherpesvirus 1, with Coxsackievirus B4 and with Hepatovirus A were 47.4%, 2.3% and 36.2%, respectively. For the same compound, the zone of inhibition at 5000 µg/disc in the assay on Aspergillus niger worked out at 18 mm; in the assay with Pseudomonas aeruginosa it was 16 mm; in the assay with Bacillus pumilus, 17 mm; in the assay on Escherichia coli it was 20 mm; in the assay on Bacillus subtilis, 20 mm; with Micrococcus luteus [5], 14 mm. Further, the figures for the zone of inhibition at 5000 µg/disc in the assay on Micrococcus luteus [6] and in the assay with Candida albicans were 28 mm and 27 mm, respectively.

In [1], `Cc1ccc(F)cc1N1C(=N)C(=S)N(c2ccc(Br)cc2)C1=O` had an inhibition zone (IZ) of 21 mm. Besides, the Activity with Human alphaherpesvirus 1 stood at 43.1%; with Coxsackievirus B4 it was 0%; in the assay on Hepatovirus A it was 36.2%. In addition, the zone of inhibition at 5000 µg/disc with Aspergillus niger worked out at 20 mm; with Pseudomonas aeruginosa it was 21 mm; with Bacillus pumilus, 21 mm; in the assay on Escherichia coli it was 20 mm; in the assay with Bacillus subtilis, 22 mm; in the assay on Micrococcus luteus [5], 22 mm. Also, the values for the zone of inhibition at 5000 µg/disc in the assay with Micrococcus luteus [6] and in the assay with Candida albicans were 23 mm and 22 mm, respectively.

`N=C1C(=S)N(c2cc(Cl)cc(Cl)c2)C(=O)N1c1cc(Cl)c(Cl)cc1Cl`: the inhibition zone (IZ) in assay [1] is 20 mm. In addition, the IC50 in assay [2] was 0.017 µg; in assay [3] it was 0.015 µg; in assay [4], 0.017 µg; in [7], 0.015. Also, the figures for the Activity with Human alphaherpesvirus 1, with Coxsackievirus B4 and with Hepatovirus A were 96.7%, 20.6% and 80.3%, respectively. Moreover, the zone of inhibition at 5000 µg/disc was 15 mm with Aspergillus niger; 18 mm in the assay with Pseudomonas aeruginosa; 21 mm with Bacillus pumilus; 27 mm in the assay on Escherichia coli; 27 mm with Bacillus subtilis; 16 mm with Micrococcus luteus [5]. Moreover, the zone of inhibition at 5000 µg/disc with Micrococcus luteus [6] and in the assay on Candida albicans was 21 mm each time.

Turning to `N=C1C(=S)N(c2cc(Cl)cc(Cl)c2)C(=O)N1c1ccc(Cl)c(C(F)(F)F)c1`, the inhibition zone (IZ) in assay [1] was found to be 20 mm. Moreover, the IC50 in assay [2] was 0.028 µg; in assay [3], 0.044 µg; in [4], 0.039 µg; in assay [7] it was 0.024. The Activity in the assay with Human alphaherpesvirus 1 amounted to 9.6%; in the assay with Coxsackievirus B4 it was 0%; with Hepatovirus A it was 0%. Besides, the zone of inhibition at 5000 µg/disc in the assay with Aspergillus niger stood at 12 mm; in the assay on Pseudomonas aeruginosa it was 21 mm; with Bacillus pumilus, 21 mm; with Escherichia coli, 18 mm; in the assay with Bacillus subtilis, 20 mm; in the assay with Micrococcus luteus [5], 21 mm. For the same compound, the zone of inhibition at 5000 µg/disc came out at 23 mm with Micrococcus luteus [6] and 22 mm in the assay with Candida albicans.

The compound `COc1ccc(OC)c(N2C(=O)N(c3ccc(C)cc3)C(=N)C2=S)c1` came in with an inhibition zone (IZ) in assay [1] of 17 mm. Moreover, the IC50 in assay [2] worked out at 0.037 µg; in assay [3], 0.014 µg; in assay [4] it was 0.048 µg; in [7], 0.015. The values for the Activity in the assay with Human alphaherpesvirus 1, in the assay with Coxsackievirus B4 and with Hepatovirus A were 50.2%, 0% and 30.7%, respectively. Also, the zone of inhibition at 5000 µg/disc turned out to be 16 mm in the assay on Aspergillus niger; 14 mm in the assay with Pseudomonas aeruginosa; 20 mm in the assay on Bacillus pumilus; 16 mm in the assay with Escherichia coli; 16 mm with Bacillus subtilis; 17 mm in the assay on Micrococcus luteus [5]. The zone of inhibition at 5000 µg/disc is 26 mm in the assay on Micrococcus luteus [6] and 17 mm with Candida albicans.

Turning to `Cc1ncc([N+](=O)[O-])n1CCO` [METRONIDAZOLE], in assay [1], the inhibition zone (IZ) turned out to be 25 mm. Also, the zone of inhibition at 5000 µg/disc was found to be 33 mm in the assay with Aspergillus niger and 27 mm with Candida albicans.

`COc1cccc2c1C(=O)c1c(O)c3c(c(O)c1C2=O)C[C@@](O)(C(=O)CO)C[C@@H]3O[C@H]1C[C@H](N)[C@H](O)[C@H](C)O1` [DOXORUBICIN]: the IC50 is 0.007 µg in assay [2], 0.007 µg in [3] and 0.008 µg in assay [4].
